pIC50: −log10 of the molar value. Calls of active or inactive are those of the source. No cut-off for these calls is given here.

Sequence of Dickkopf-related protein 1/Lrp6 (Mus musculus) (O88572 whole entry, looked up, one chain of several): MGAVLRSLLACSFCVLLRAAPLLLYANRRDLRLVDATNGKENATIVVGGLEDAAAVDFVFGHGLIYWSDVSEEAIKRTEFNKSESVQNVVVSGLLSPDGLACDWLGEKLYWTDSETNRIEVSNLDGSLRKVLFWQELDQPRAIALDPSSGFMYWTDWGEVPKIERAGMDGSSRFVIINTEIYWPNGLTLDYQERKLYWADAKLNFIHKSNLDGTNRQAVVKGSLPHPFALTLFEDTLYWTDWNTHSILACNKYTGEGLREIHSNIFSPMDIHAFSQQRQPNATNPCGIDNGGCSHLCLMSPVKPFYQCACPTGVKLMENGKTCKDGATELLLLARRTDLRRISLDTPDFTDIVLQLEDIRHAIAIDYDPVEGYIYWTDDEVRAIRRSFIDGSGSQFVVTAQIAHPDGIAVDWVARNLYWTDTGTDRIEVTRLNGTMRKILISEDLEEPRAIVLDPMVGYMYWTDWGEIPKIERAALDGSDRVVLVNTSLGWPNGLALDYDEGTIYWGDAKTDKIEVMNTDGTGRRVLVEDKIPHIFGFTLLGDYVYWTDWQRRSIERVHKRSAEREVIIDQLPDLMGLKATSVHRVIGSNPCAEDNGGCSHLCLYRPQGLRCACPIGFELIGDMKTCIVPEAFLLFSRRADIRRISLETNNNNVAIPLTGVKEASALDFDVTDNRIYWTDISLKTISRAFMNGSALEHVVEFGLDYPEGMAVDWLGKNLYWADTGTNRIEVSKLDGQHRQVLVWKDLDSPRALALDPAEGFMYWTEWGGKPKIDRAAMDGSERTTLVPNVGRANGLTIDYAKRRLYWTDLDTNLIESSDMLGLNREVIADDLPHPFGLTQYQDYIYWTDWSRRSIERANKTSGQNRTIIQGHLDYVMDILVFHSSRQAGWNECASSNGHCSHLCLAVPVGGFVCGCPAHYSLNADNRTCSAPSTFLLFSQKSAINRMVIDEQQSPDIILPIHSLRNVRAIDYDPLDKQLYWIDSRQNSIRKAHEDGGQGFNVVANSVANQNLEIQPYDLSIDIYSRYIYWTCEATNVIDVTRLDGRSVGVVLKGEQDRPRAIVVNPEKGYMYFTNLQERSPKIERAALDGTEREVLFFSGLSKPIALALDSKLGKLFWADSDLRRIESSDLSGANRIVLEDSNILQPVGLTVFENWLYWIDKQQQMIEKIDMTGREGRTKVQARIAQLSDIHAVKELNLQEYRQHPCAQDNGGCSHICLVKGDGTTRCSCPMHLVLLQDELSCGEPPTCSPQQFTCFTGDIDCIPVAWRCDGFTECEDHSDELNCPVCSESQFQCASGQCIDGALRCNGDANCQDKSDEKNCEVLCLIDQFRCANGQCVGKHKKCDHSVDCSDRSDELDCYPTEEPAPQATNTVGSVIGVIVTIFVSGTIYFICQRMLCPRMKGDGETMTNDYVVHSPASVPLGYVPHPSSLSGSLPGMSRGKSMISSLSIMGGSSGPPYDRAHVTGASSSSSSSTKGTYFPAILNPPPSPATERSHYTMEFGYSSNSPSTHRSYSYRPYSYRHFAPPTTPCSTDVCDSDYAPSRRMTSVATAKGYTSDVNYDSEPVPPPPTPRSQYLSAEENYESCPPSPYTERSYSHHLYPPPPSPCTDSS

The first data set concerns the target T1, Dickkopf-related protein 1 (Mus musculus, UniProt O54908).
T1 sequence (O54908 whole entry): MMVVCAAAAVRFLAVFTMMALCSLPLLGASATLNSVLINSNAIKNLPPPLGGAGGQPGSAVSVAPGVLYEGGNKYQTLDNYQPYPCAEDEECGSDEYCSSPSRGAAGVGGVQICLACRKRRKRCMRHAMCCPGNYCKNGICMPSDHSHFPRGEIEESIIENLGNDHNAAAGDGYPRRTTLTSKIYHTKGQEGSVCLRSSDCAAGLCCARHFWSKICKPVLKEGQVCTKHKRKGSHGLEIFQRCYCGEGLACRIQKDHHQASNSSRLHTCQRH
The data set is described as follows: Inhibition of mouse DKK1 assessed as inhibition of DKK1-alkaline phophatase binding to LRP5 transfected in HEK293 cells. Type of data set: cell-based.
Conditions: not given
Usually pIC50 stands for −log10 of the IC50, conventionally taken in molar units. Turning to `CN(C)c1ccc2nc3c(C(=O)O)cc(=O)c(O)c-3oc2c1` [listing 1 of 3 here], the negative-log IC50 (pIC50) is 5.52.

Test system in a further data set: not listed separately
The data set is described as follows: Cytotoxicity against mouse primary cortical neurons assessed viable cells at 100 uM after 24 hrs by MTT assay. It is filed as cell-based, Cerebral cortex neuron. Conditions: cerebral cortex neuron, 24 h, 100 µM. The procedure, abridged: (§1)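 Primary mouse cortical neurons seeded at 25,000 or 15,000 cells/well and grown 6 days at 37 °C, 5% CO2. Test compound was then added in fresh medium (final DMSO 0.1%) for 24 h at 37 °C. MTT (2.5 mg/ml in PBS) was added for 4 h. Formazan was extracted with isopropanol/HCl and absorbance read at 545 nm. Read-out is % viable cells.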
(Tetrazolium dyes change colour on reduction, which living cells bring about.)
The compound `CN(C)c1ccc2nc3c(C(=O)O)cc(=O)c(O)c-3oc2c1` [listing 2 of 3 here] came in with an Activity of 100%.

Still in this data set, the particulars now being: primary cortical neurons, read-out: Activity.
Take `CC(C)OC(=O)c1cc(=O)c(O)c2oc3cc(N(C)C)ccc3nc1-2`: the viability at 24 h, 100 µM amounted to 100%.

As for `COC(=O)c1cc(=O)c(O)c2oc3cc(N(C)C)ccc3nc1-2`, the viability at 24 h, 100 µM came to 100%.

In the case of `COCCOC(=O)c1cc(O)c(O)c2oc3cc(=[N+](C)C)ccc-3nc12`, the viability at 24 h, 100 µM was determined as 100%.

Consider `CCCN(CCC)c1ccc2nc3c(C(=O)OC)cc(=O)c(O)c-3oc2c1`, for which the viability at 24 h, 100 µM turned out to be 100%.

Take `CN(C)c1ccc2nc3c(O)cc(=O)cc-3oc2c1`: the viability at 24 h, 100 µM is 100%.

Consider `CCCCOC(=O)c1cc(=O)c(O)c2oc3cc(N(CCC)CCC)ccc3nc1-2`, for which the viability at 24 h, 100 µM is 100%.

As for `COCCOC(=O)c1cc(=O)c(O)c2oc3cc(N(C)C)ccc3nc1-2`, the viability at 24 h, 100 µM was determined as 100%.

As for `CN(C)c1ccc2nc3ccc(=O)c(O)c-3oc2c1`, the viability at 24 h, 100 µM was 100%.

Consider `CCCCOC(=O)c1cc(=O)c(O)c2oc3cc(N(C)C)ccc3nc1-2`, for which the viability at 24 h, 100 µM is 100%.

Take `CCOC(=O)c1cc(O)c(O)c(O)c1` [ETHYLGALLATE]: the viability at 24 h, 100 µM stood at 100%.

Turning to `CCOC(=O)c1cc(=O)c(O)c2oc3cc(N(C)C)ccc3nc1-2`, the viability at 24 h, 100 µM turned out to be 100%.

For the compound `CCOC(=O)c1cc(O)c(O)c2oc3cc(=[N+](C)C)ccc-3nc12`, the viability at 24 h, 100 µM was 100%.

As for `CCCCOC(=O)c1cc(O)c(O)c2oc3cc(=[N+](C)C)ccc-3nc12`, the viability at 24 h, 100 µM was 100%.

Turning to `CN(C)c1ccc2nc3c(C(=O)O)cc(=O)c(O)c-3oc2c1` [listing 1 of 3 here], the viability at 24 h, 100 µM is 100%.

For `CCCCCCOC(=O)c1cc(O)c(O)c2oc3cc(=[N+](C)C)ccc-3nc12`, the viability at 24 h, 100 µM was determined as 100%.

As to `CCCCCCOC(=O)c1cc(=O)c(O)c2oc3cc(N(C)C)ccc3nc1-2`, the viability at 24 h, 100 µM turned out to be 100%.

Turning to `Cc1cc(=O)cc2oc3cc(N(C)C)ccc3nc1-2`, the viability at 24 h, 100 µM was found to be 100%.

As for `CN(C)c1ccc2nc3c(C(=O)OCc4ccccc4)cc(=O)c(O)c-3oc2c1`, the viability at 24 h, 100 µM stood at 100%.

The target of a further data set is Dickkopf-related protein 1/Low-density lipoprotein receptor-related protein 6 (Homo sapiens) (UniProt O94907+O75581). The data set is described as follows: Inhibition of DKK1/LRP6 (unknown origin) expressed in HEK293 cells assessed as inhibition of DKK1/LRP6 interaction at 100 uM after 2 hrs by immunofluorescence method. It is filed as cell-based.
Sequence of Dickkopf-related protein 1/Low-density lipoprotein receptor-related protein 6 (Homo sapiens) (O75581 20-1613 partner limits assumed): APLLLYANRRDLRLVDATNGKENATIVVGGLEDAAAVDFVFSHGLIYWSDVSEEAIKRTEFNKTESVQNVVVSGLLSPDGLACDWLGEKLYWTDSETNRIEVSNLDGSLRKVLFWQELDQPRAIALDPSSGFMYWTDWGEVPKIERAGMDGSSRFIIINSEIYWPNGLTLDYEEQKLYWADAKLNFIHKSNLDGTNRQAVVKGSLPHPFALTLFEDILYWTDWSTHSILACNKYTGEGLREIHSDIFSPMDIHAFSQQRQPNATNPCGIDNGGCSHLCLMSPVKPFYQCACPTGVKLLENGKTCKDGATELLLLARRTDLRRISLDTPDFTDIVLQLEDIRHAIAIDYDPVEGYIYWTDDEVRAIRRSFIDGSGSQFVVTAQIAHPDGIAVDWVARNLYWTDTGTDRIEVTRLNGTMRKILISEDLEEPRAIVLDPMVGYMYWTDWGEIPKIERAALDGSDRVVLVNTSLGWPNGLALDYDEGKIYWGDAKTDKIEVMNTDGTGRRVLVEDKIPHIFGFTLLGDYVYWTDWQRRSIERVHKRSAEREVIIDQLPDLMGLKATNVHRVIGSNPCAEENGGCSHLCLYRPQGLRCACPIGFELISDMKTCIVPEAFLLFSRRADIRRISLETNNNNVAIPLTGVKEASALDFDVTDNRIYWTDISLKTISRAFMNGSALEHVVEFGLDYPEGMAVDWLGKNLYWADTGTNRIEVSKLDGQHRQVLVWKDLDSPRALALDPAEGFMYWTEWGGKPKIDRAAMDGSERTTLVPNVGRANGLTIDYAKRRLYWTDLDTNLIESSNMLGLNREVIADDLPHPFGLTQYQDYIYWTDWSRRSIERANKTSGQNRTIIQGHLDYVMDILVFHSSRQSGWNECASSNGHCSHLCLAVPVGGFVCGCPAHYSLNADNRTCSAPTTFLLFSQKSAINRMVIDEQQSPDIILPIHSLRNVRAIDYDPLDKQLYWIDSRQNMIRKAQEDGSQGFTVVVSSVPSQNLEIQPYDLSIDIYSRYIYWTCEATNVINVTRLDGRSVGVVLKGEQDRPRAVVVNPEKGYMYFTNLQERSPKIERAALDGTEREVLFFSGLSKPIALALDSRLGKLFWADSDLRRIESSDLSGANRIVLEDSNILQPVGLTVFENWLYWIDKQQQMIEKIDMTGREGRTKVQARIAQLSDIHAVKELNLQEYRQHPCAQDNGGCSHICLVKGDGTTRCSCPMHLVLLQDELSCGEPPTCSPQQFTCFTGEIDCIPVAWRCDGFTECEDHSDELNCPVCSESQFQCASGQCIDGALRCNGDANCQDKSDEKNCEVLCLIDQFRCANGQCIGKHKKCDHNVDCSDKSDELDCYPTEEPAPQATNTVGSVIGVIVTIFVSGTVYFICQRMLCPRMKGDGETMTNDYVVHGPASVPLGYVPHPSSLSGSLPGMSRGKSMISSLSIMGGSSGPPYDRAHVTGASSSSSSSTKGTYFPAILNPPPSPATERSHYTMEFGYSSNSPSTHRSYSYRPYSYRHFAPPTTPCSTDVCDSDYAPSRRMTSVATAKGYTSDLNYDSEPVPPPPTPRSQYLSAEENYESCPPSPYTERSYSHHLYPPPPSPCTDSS
Sequence of Dickkopf-related protein 1/Low-density lipoprotein receptor-related protein 6 (Homo sapiens) (O94907 32-266 limits assumed): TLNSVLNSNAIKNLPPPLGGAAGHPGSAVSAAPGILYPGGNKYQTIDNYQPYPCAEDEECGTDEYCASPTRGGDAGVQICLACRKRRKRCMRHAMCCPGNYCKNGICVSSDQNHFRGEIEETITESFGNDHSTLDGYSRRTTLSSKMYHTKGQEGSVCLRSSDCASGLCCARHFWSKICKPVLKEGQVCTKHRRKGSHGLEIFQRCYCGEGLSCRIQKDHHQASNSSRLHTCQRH
Conditions: not given
The procedure, abridged: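 HEK-293 cells stably overexpressing LRP6, sub-confluent, incubated 2 h at 4 °C with DKK1 conditioned medium plus compound or DMSO. Fixed in 3% paraformaldehyde, blocked in PBS/0.1% BSA, stained with rabbit anti-DKK1 and Alexa488 secondary; DAPI nuclei. Surface DKK1 fluorescence quantified over 750 cells as % DKK1 binding; three independent experiments in duplicate.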
As to `CC(C)OC(=O)c1cc(=O)c(O)c2oc3cc(N(C)C)ccc3nc1-2`, the inhibition result is “Active”.

With `COC(=O)c1cc(=O)c(O)c2oc3cc(N(C)C)ccc3nc1-2`, the inhibition entry is “Active”.

In the case of `COCCOC(=O)c1cc(O)c(O)c2oc3cc(=[N+](C)C)ccc-3nc12`, the inhibition result was “Active”.

Regarding `CCCN(CCC)c1ccc2nc3c(C(=O)OC)cc(=O)c(O)c-3oc2c1`, the inhibition result is “Active”.

Turning to `CN(C)c1ccc2nc3c(O)cc(=O)cc-3oc2c1`, the inhibition entry was “Active”.

For `CCCCOC(=O)c1cc(=O)c(O)c2oc3cc(N(CCC)CCC)ccc3nc1-2`, the inhibition entry is “Active”.

As to `COCCOC(=O)c1cc(=O)c(O)c2oc3cc(N(C)C)ccc3nc1-2`, the inhibition entry is “Active”.

As to `CN(C)c1ccc2nc3ccc(=O)c(O)c-3oc2c1`, the inhibition entry was “Active”.

Consider `CCCCOC(=O)c1cc(=O)c(O)c2oc3cc(N(C)C)ccc3nc1-2`, for which the inhibition entry was “Active”.

For the compound `CCOC(=O)c1cc(O)c(O)c(O)c1` [ETHYLGALLATE], the inhibition entry was “Active”.

In the case of `CCOC(=O)c1cc(=O)c(O)c2oc3cc(N(C)C)ccc3nc1-2`, the inhibition result was “Active”.

Consider `CCOC(=O)c1cc(O)c(O)c2oc3cc(=[N+](C)C)ccc-3nc12`, for which the inhibition entry was “Active”.

Turning to `CN(C)c1ccc2nc3c(C(=O)O)cc(=O)c(O)c-3oc2c1` [listing 3 of 3 here], the inhibition entry is “Active”.

For `CCCCOC(=O)c1cc(O)c(O)c2oc3cc(=[N+](C)C)ccc-3nc12`, the inhibition result is “Active”.

As for `CCCCCCOC(=O)c1cc(O)c(O)c2oc3cc(=[N+](C)C)ccc-3nc12`, the inhibition entry was “Active”.

As for `CCCCCCOC(=O)c1cc(=O)c(O)c2oc3cc(N(C)C)ccc3nc1-2`, the inhibition result is “Active”.

As for `Cc1cc(=O)cc2oc3cc(N(C)C)ccc3nc1-2`, the inhibition entry was “Active”.

On to `CN(C)c1ccc2nc3c(C(=O)OCc4ccccc4)cc(=O)c(O)c-3oc2c1`, for which the inhibition entry is “Active”.

Another data set has as its target Dickkopf-related protein 1/Lrp6 (Mus musculus) (UniProt O54908+O88572). The data set is described as follows: Inhibition of DKK1-LRP6 interactions in mouse cortical neurons assessed as inhibition of prostaglandinJ2-induced tau phosphorylation at Ser396 residue at 10 uM for 1 hr by western bloting.
Conditions: not given
The method in brief: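 Primary mouse cortical neurons treated 1 h at 37 °C with 20 µM PGJ2 plus compound or DMSO. Lysed at 4 °C in Tris/NaCl/EDTA/Triton buffer, pH 7.6, with protease and phosphatase inhibitors; protein measured by Bradford. SDS-PAGE western blot probed with anti-pSer396 tau (1:1000, overnight, 4 °C) and anti-actin; ECL detection. Densitometry normalized to actin; three independent experiments, mean SD.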
A general note: Immunoblotting shows a protein as a band on a membrane.
In the case of `CC(C)OC(=O)c1cc(=O)c(O)c2oc3cc(N(C)C)ccc3nc1-2`, the inhibition result is “Active”.

`COC(=O)c1cc(=O)c(O)c2oc3cc(N(C)C)ccc3nc1-2`: the inhibition result was “Active”.

With `COCCOC(=O)c1cc(=O)c(O)c2oc3cc(N(C)C)ccc3nc1-2`, the inhibition entry is “Active”.

As to `CN(C)c1ccc2nc3ccc(=O)c(O)c-3oc2c1`, the inhibition result is “Active”.

Take `CCCCOC(=O)c1cc(=O)c(O)c2oc3cc(N(C)C)ccc3nc1-2`: the inhibition result was “Active”.

On to `CCOC(=O)c1cc(=O)c(O)c2oc3cc(N(C)C)ccc3nc1-2`, for which the inhibition entry is “Active”.

Consider `CN(C)c1ccc2nc3c(C(=O)O)cc(=O)c(O)c-3oc2c1` [listing 3 of 3 here], for which the inhibition result is “Active”.

Take `CCCCCCOC(=O)c1cc(=O)c(O)c2oc3cc(N(C)C)ccc3nc1-2`: the inhibition entry was “Active”.

For the compound `CN(C)c1ccc2nc3c(C(=O)OCc4ccccc4)cc(=O)c(O)c-3oc2c1`, the inhibition result was “Active”.

Test system in a further data set: not listed separately
Briefly: Cytotoxicity against mouse primary cortical neurons assessed as viable cells at 10 uM after 24 hrs by MTT assay. Type of data set: cell-based, Cerebral cortex neuron. Conditions: cerebral cortex neuron, 24 h, 10 µM. The procedure, abridged: as §1
For `CN(C)c1ccc2nc3c(C(=O)O)cc(=O)c(O)c-3oc2c1` [listing 2 of 3 here], the Activity stood at 100%.

Still in this data set, the particulars now being: primary cortical neurons, read-out: Activity.
In the case of `CC(C)OC(=O)c1cc(=O)c(O)c2oc3cc(N(C)C)ccc3nc1-2`, the viability at 24 h, 10 µM was 100%.

Take `COC(=O)c1cc(=O)c(O)c2oc3cc(N(C)C)ccc3nc1-2`: the viability at 24 h, 10 µM came to 100%.

Turning to `COCCOC(=O)c1cc(O)c(O)c2oc3cc(=[N+](C)C)ccc-3nc12`, the viability at 24 h, 10 µM worked out at 100%.

For the compound `CCCN(CCC)c1ccc2nc3c(C(=O)OC)cc(=O)c(O)c-3oc2c1`, the viability at 24 h, 10 µM stood at 100%.

Take `CN(C)c1ccc2nc3c(O)cc(=O)cc-3oc2c1`: the viability at 24 h, 10 µM worked out at 100%.

For the compound `CCCCOC(=O)c1cc(=O)c(O)c2oc3cc(N(CCC)CCC)ccc3nc1-2`, the viability at 24 h, 10 µM worked out at 100%.

For the compound `COCCOC(=O)c1cc(=O)c(O)c2oc3cc(N(C)C)ccc3nc1-2`, the viability at 24 h, 10 µM came to 100%.

As for `CN(C)c1ccc2nc3ccc(=O)c(O)c-3oc2c1`, the viability at 24 h, 10 µM amounted to 100%.

Take `CCCCOC(=O)c1cc(=O)c(O)c2oc3cc(N(C)C)ccc3nc1-2`: the viability at 24 h, 10 µM worked out at 100%.

With `CCOC(=O)c1cc(O)c(O)c(O)c1` [ETHYLGALLATE], the viability at 24 h, 10 µM was found to be 100%.

`CCOC(=O)c1cc(=O)c(O)c2oc3cc(N(C)C)ccc3nc1-2`: the viability at 24 h, 10 µM is 100%.

On to `CCOC(=O)c1cc(O)c(O)c2oc3cc(=[N+](C)C)ccc-3nc12`, for which the viability at 24 h, 10 µM was found to be 100%.

As for `CCCCOC(=O)c1cc(O)c(O)c2oc3cc(=[N+](C)C)ccc-3nc12`, the viability at 24 h, 10 µM was 100%.

In the case of `CN(C)c1ccc2nc3c(C(=O)O)cc(=O)c(O)c-3oc2c1` [listing 1 of 3 here], the viability at 24 h, 10 µM was 100%.

For `CCCCCCOC(=O)c1cc(O)c(O)c2oc3cc(=[N+](C)C)ccc-3nc12`, the viability at 24 h, 10 µM turned out to be 100%.

On to `CCCCCCOC(=O)c1cc(=O)c(O)c2oc3cc(N(C)C)ccc3nc1-2`, for which the viability at 24 h, 10 µM came out at 100%.

Regarding `Cc1cc(=O)cc2oc3cc(N(C)C)ccc3nc1-2`, the viability at 24 h, 10 µM is 100%.

Take `CN(C)c1ccc2nc3c(C(=O)OCc4ccccc4)cc(=O)c(O)c-3oc2c1`: the viability at 24 h, 10 µM is 100%.

The values are drawn from ChEMBL document CHEMBL3745621, “Synthesis and evaluation of gallocyanine dyes as potential agents for the treatment of Alzheimer's disease and related neurodegenerative tauopathies” (Eur J Med Chem, 2016).
